One compound from ChEMBL document CHEMBL1221219, “Selective blockade of 2-arachidonoylglycerol hydrolysis produces cannabinoid behavioral effects” (Nat Chem Biol, 2009) can be followed below.

Activity calls are given as the source filed them. No cut-off for these calls is given here.

In test [1] the test system is Mus musculus. Nature of the test: Inhibition of FAAH in intraperitoneally dosed C57B1/6J mouse brain membrane after 4 hrs by competitive activity-based protein profiling method. In kind it is functional, organism-based. An outline of the steps: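 Male C57Bl/6J mice (6-8 weeks, 20-26 g) given inhibitor i.p. in 4:1 v/v PEG300:Tween80 at 4 ul g^-1 (4-40 mg kg^-1); vehicle controls. Brain membrane proteomes (1 mg ml^-1 in PBS) labelled with FP-rhodamine (2 μM) for 30 min at room temperature. Readout by SDS-PAGE and in-gel fluorescence scanning, compared with vehicle.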

Test [2] deals with Mus musculus. Nature of the test: Inhibition of MAGL in intraperitoneally dosed C57B1/6J mouse brain membrane assessed as increase in 2-AG level after 4 hrs relative to control. In kind it is functional, organism-based. In short, it runs like this: (§1)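 Male C57Bl/6J mice dosed i.p. in 4:1 v/v PEG300:Tween80, with vehicle controls; killed at set times (0.5-24 h, or 4 h). Brain membrane 2-AG hydrolysis measured by LC-MS substrate assay, and brain 2-AG measured by lipid LC-MS, relative to vehicle.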

Test [3] concerns Mus musculus. Nature of the test: Inhibition of FAS in C57B1/6J mouse brain membrane at 16 mg/kg, ip after 4 hrs by competitive activity-based protein profiling-MudPIT method. Type of test: functional, organism-based. Further details: dose 16 mg/kg. An outline of the steps: (§2)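 After i.p. dosing in 4:1 PEG300:Tween80, male C57Bl/6J mice were killed at 4 h. Brain membrane proteomes from treated and vehicle mice were labelled with FP-biotin. Labelled proteins were enriched on avidin, digested on-bead with trypsin and analysed by multidimensional LC-MS. Proteins were identified by SEQUEST, and dosed samples were compared with vehicle.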

Test [4] deals with Mus musculus. Nature of the test: Inhibition of ABHD12 in C57B1/6J mouse brain membrane at 16 mg/kg, ip after 4 hrs by competitive activity-based protein profiling-MudPIT method. In kind it is functional, organism-based. Further details: dose 16 mg/kg. An outline of the steps: (§3)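 Mice were dosed 16 mg kg^-1 i.p. or vehicle and killed at 4 h. Brain membrane proteomes were labelled with FP-biotin, avidin-enriched, trypsin-digested on bead, analysed by multidimensional LC-MS and identified by SEQUEST.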

For test [5], the system named is Mus musculus. The test can be described thus: Inhibition of ABHD3 in C57B1/6J mouse brain membrane at 16 mg/kg, ip after 4 hrs by competitive activity-based protein profiling-MudPIT method. Type of test: functional, organism-based. Further details: dose 16 mg/kg. In short, it runs like this:
as §3

For test [6], the system named is Mus musculus. Nature of the test: Inhibition of GPID in C57B1/6J mouse brain membrane at 16 mg/kg, ip after 4 hrs by competitive activity-based protein profiling-MudPIT method. In kind it is functional, organism-based. More on the design: dose 16 mg/kg. In short, it runs like this: as §2
Test [7] relates to Mus musculus. Nature of the test: Inhibition of AChE in C57B1/6J mouse brain membrane at 16 mg/kg, ip after 4 hrs by competitive activity-based protein profiling-MudPIT method. Type of test: functional, organism-based. More on the design: dose 16 mg/kg. In short, it runs like this:
as §3

Test [8] deals with Mus musculus. Nature of the test: Inhibition of ACOT2 in C57B1/6J mouse brain membrane at 16 mg/kg, ip after 4 hrs by competitive activity-based protein profiling-MudPIT method. In kind it is functional, organism-based. More on the design: dose 16 mg/kg. In short, it runs like this: as §3
The subject of test [9] is Mus musculus. Nature of the test: Inhibition of NTE in C57B1/6J mouse brain membrane at 16 mg/kg, ip after 4 hrs by competitive activity-based protein profiling-MudPIT method. Further details: dose 16 mg/kg. Type of test: functional, organism-based. An outline of the steps: as §2
In test [10] the test system is Mus musculus. The test can be described thus: Inhibition of DPP9 in C57B1/6J mouse brain membrane at 16 mg/kg, ip after 4 hrs by competitive activity-based protein profiling-MudPIT method. In kind it is functional, organism-based. Further details: dose 16 mg/kg. In short, it runs like this:
as §3

Test [11] concerns Mus musculus. The test can be described thus: Inhibition of AARE in C57B1/6J mouse brain membrane at 16 mg/kg, ip after 4 hrs by competitive activity-based protein profiling-MudPIT method. More on the design: dose 16 mg/kg. Type of test: functional, organism-based. An outline of the steps:
as §3

The test system of test [12] is Mus musculus. Nature of the test: Inhibition of PAFAH-1Bg in C57B1/6J mouse brain membrane at 16 mg/kg, ip after 4 hrs by competitive activity-based protein profiling-MudPIT method. In kind it is functional, organism-based. More on the design: dose 16 mg/kg. An outline of the steps:
as §2

The subject of test [13] is Mus musculus. The test can be described thus: Decrease in arachidonic acid levels in intraperitoneally dosed C57B1/6J mouse brain after 4 hrs by LC-MS. In kind it is functional, organism-based. An outline of the steps: (§4)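 Male C57Bl/6J mice given 4, 8, 16 or 40 mg kg^-1 i.p. in 4:1 PEG300:Tween80 at 4 μl g^-1, or vehicle, and killed after 4 h. Whole-brain lipids were quantified by LC-MS.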

Test [14] has as its system Mus musculus. Nature of the test: Change in palmitic acid in intraperitoneally dosed C57B1/6J mouse brain by LC-MS. Type of test: functional, organism-based. An outline of the steps:
as §4

Test [15] has as its system Mus musculus. Nature of the test: Change in 2-AG levels in intraperitoneally dosed C57B1/6J mouse brain by LC-MS. Type of test: functional, organism-based. An outline of the steps:
as §4

The test system of test [16] is Mus musculus. Nature of the test: Change in arachidonic acid levels in intraperitoneally dosed C57B1/6J mouse brain by LC-MS. In kind it is functional, organism-based. In short, it runs like this: as §4
For test [17], the system named is Mus musculus. Nature of the test: Inhibition of MAGL in C57B1/6J mouse brain membrane assessed as inhibition of 2-AG hydrolysis activity at 16 mg/kg, ip upto 24 hrs by competitive activity-based protein profiling method relative to control. In kind it is functional. Conditions: route intraperitoneal. An outline of the steps:
as §1

For test [18], the system named is Mus musculus. The test can be described thus: Change in N-acylethanolamine level in C57B1/6J mouse brain at 16 mg/kg, ip by LC-MS. In kind it is functional, organism-based. Further details: dose 16 mg/kg. An outline of the steps: (§5)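 Mice received 16 mg kg^-1 i.p. in 4:1 PEG300:Tween80 and were killed at 0.5, 1, 2, 4, 8 and 24 h. Brain lipids, including N-acylethanolamines, MAGs, free fatty acids and arachidonic acid, were measured by LC-MS.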

The subject of test [19] is Mus musculus. Nature of the test: Change in free fatty acid level in C57B1/6J mouse brain at 16 mg/kg, ip by LC-MS. Type of test: functional, organism-based. Further details: dose 16 mg/kg. In short, it runs like this:
as §5

For test [20], the system named is Mus musculus. Nature of the test: Induction of hypothermia in C57B1/6J mouse at 16 mg/kg, ip. In kind it is functional, organism-based. More on the design: dose 16 mg/kg. In short, it runs like this:
(§6)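 Male C57Bl/6J mice, 6-8 weeks, 20-26 g, given 16 mg kg^-1 i.p. in 4:1 v/v PEG300:Tween80 at 4 μl g^-1; vehicle controls received PEG300:Tween80 alone. Cannabinoid effects were scored in the tetrad test.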

The test system of test [21] is Mus musculus. The test can be described thus: Induction of hypomotility in C57B1/6J mouse at 16 mg/kg, ip. In kind it is functional, organism-based. Further details: dose 16 mg/kg. An outline of the steps: as §6
The subject of test [22] is Mus musculus. Nature of the test: Inhibition of JZL184 induced immobility in C57B1/6J mouse at 16 mg/kg, ip. In kind it is functional, organism-based. Further details: dose 16 mg/kg.
Test [23] deals with Mus musculus. The test can be described thus: Induction of hypothermia in CB1 receptor deficient C57B1/6J mouse at 16 mg/kg, ip. Type of test: functional, organism-based. Further details: dose 16 mg/kg. An outline of the steps: as §6
Test [24] deals with T1, Fatty-acid amide hydrolase 1 (Mus musculus) (UniProt O08914).
T1 sequence (whole entry): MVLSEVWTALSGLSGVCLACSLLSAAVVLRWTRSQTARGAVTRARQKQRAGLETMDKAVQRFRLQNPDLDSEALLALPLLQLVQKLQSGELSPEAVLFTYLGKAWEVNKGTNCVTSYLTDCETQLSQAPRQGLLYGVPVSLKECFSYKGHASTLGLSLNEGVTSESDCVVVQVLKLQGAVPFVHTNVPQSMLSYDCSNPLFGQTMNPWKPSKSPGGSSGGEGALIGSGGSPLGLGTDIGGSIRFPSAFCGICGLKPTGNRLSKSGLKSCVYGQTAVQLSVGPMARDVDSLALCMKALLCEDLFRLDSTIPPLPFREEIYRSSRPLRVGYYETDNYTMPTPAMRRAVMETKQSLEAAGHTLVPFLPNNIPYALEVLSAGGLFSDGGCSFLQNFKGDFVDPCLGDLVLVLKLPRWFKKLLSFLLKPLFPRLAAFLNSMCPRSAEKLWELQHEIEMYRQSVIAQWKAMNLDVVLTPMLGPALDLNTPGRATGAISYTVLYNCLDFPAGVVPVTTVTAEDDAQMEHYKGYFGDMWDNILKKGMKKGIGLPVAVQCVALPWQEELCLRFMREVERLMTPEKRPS
Particulars: C57B1/6J, Brain, Membrane, 10 uM.

For the compound `O=C(Oc1ccc([N+](=O)[O-])cc1)N1CCC(C(O)(c2ccc3c(c2)OCO3)c2ccc3c(c2)OCO3)CC1`, the inhibition entry in the test with Mus musculus [1] and with Mus musculus [2] was “Dose-dependent effect” in each case. Moreover, the inhibition result with Mus musculus [3], with Mus musculus [4], in the test with Mus musculus [5], in the test with Mus musculus [6], in the test on Mus musculus [7] and with Mus musculus [8] was “inactive” throughout. The inhibition entry in the test on Mus musculus [9], in the test on Mus musculus [10], in the test with Mus musculus [11] and with Mus musculus [12] was “inactive” throughout. In addition, the result with Mus musculus [13], with Mus musculus [20] and in the test on Mus musculus [21] was Active. Further, the outcome with Mus musculus [14], with Mus musculus [15], with Mus musculus [16], with Mus musculus [18], in the test with Mus musculus [19] and with Mus musculus [23] was inactive. Besides, in the test with Mus musculus [17], the inhibition in vivo at 16 mg/kg is more than 80%. Also, the inhibition entry (with Mus musculus [22]; in test [24]) was “Active” in each case.
